Measurements published in the RNAGym collection of RNA variant scans (doi:10.1126/science.aae0568).
Variants at the floor of the assay were thinned out.

B1: tRNA (parent)
chain: GUUCCGUUGGCGUAAUGGUAACGCGUCUCCCUCCUAAGGAGAAGACUGCGGGUUCGAGUCCCGUACGGAACG

Variants of: B1
Assay: yeast fitness relative to wild type (ratio to wild type); higher = fitter; tRNA-Arg(CCU), competitive growth, 37 C, YPD
Summary of the method: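 For this measurement, the tRNA-Arg(CCU) gene was varied by chemical synthesis at a 3% per-site mutation rate across 69 sites, and each variant was placed at the native genomic locus in Saccharomyces cerevisiae. The pooled strains went through a 24-hour competition in YPD at 37°C in six parallel replicates, with amplicons from start and end populations read by 100-nucleotide paired-end sequencing. Darwinian fitness relative to wild type followed from the change in each genotype's frequency. Genotypes needed ≥ 100 starting reads, and estimates < 0.5 were set to 0.5.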

Variant | yeast fitness
GUUCCGUUGGCGUAAUGGUAACGCGUCUCCCUCCUAAGAAGAAAACUGCGAGUUCGAGUCCCGUACGGAACG | 0.597
GUUCCGUUGGCGUAAUGGUAACGCGUCUCCCUCCUAAGAAGAACACUGCGGGUUCGAGUCCCGUACGGAACG | 0.816
GUUCCGUUGGCGUAAUGGUAACGCGUCUCCCUCCUAAUGAGAAGACUGCGGGUUCGAGUCCCGUACCGAACG | 0.772
GUUCCGUUGGCGUAAUGGUAACGCGUCUCCCUCCUAAGAAGAAGCCUGCGGGUUCGAGUCUCGUACGGAACG | 0.706
GUUCCGUUGGCGUAAUGGUAACGCGUCUCCCUCCUAAGAAGAAGCCUGCGGGUUCGAGUCACGUACGGAACG | 0.618
GUUCCGUUGGCGUAAUGGUAACGCGUCUCCCUCCUAAGAAGAUGAUUGCGGGUUCGAGUCCCGUACGGAACG | 0.574
GUUCCGUUGGCGUAAUGGUAACGCGUCUCCCUCCUAAGAAGAAGACAGCGGGUUCGGGUCCCGUACGGAACG | ≤ 0.5
GUUCCGUUGGCGUAAUGGUAACGCGUCUCCCUCCUAAGCAGCAGCCUGCGGGUUCGAGUCCCGUACGGACCG | ≤ 0.5
GUUCCGUUGGCGUAAUGGUAACGCGUCUCCCUCCUAAGAAGAAGACUGCGGGUUCAAGUCCCGUACGGAACG | 0.914
GUUCCGUUGGCGUAAUGGUAACGCGUCUCCCUCCUAAGAAGAAGACUGCGGGUUCCAGUCCCGUACGGAACG | 0.603
GUUCCGUUGGCGUAAUGGUAACGCGUCUCCCUCCUAAGAAGAAGACAGCGGGUUCGAGUCCCGUACGGAACG | 0.89
GUUCCGUUGGCGUAAUGGUAACGCGUCUCCCUCCUAAGAAGAAGACAGCGGGUUUGAGUCCCGUACAGGACG | ≤ 0.5
GUUCCGUUGGCGUAAUGGUAACGCGUCUCCCUCCUAAGAAGAAGACUGCGGGUUCGAGUCCCGUGCGGAACG | 0.985
GUUCCGUUGGCGUAAUGGUAACGCGUCUCCCUCCUAAGAAGAAGACUGCGGGUUCGAGUCCCGUCCGGAACG | 0.837
GUUCCGUUGGCGUAAUGGUAACGCGUCUCCCUCCUAAGCAGAGGACUGCGGGUUCGAGUCCCGUACGGAACG | 0.684
GUUCCGUUGGCGUAAUGGUAACGCGUCUCCCUCCUAAGAAGAAGACUGCGGGAUCGAGUCCCGUACGGAACG | 0.596
GUUCCGUUGGCGUAAUGGUAACGCGUCUCCCUCCUAAGAAGAUGACUGCGGGAUCGUGUCCCGUUCGGAACG | ≤ 0.5
GUUCCGUUGGCGUAAUGGUAACGCGUCUCCCUCCUAAGAAGAAGACUGCGGCUUGGAGUCCCAUACGGAACG | ≤ 0.5
GUUCCGUUGGCGUAAUGGUAACGCGUCUCCCUCCUAAGAUGAAGACUGCGGGUUCGAGUCCCGUACGGAACG | 1.19

Variant | yeast fitness
GUUCCGUUGGCGUAAUGGUAACGCGUCUCCCUCCUAAGAAGAAGACUGCGGCUUGGAGUACCGUACGGAACG | ≤ 0.5
GUUCCGUUGGCGUAAUGGUAACGCGUCUCCCUCCUAAGAAGAAGACUGCGCGUUCGAGUCCCGUACGGAACG | 0.562
GUUCCGUUGGCGUAAUGGUAACGCGUCUCCCUCCUAAGAAGAAGACUGCGGGUUCGAGUGCCGUACGGAACG | 0.666
GUUCCGUUGGCGUAAUGGUAACGCGUCUCCCUCCUAAGAAGAAGACUGCGGGUUCGAGUCCCGUAUGGAGCG | 0.601
GUUCCGUUGGCGUAAUGGUAACGCGUCUCCCUCCUAAGCAGACGACUGCGGGUUCGCGUCCCGUACGGAACG | 0.628
GUUCCGUUGGCGUAAUGGUAACGCGUCUCCCUCCUAAGCCAGAGACUGCGGGUUCGAGUCCCGUUCGGAACG | ≤ 0.5
GUUCCGUUGGCGUAAUGGUAACGCGUCUCCCUCCUAAGCAGCAGCCUGCGGGUUCGAGUCCCGUACGGAACG | 0.538
GUUCCGUUGGCGUAAUGGUAACGCGUCUCCCUCCUAAGCAGCAGACUGCGGGUUCGAGUCCCGUACGGAACG | 0.687
GUUCCGUUGGCGUAAUGGUAACGCGUCUCCCUCCUAAGAAGAAGACUGCGGGUUUGAGUCCCGUACGCGACG | ≤ 0.5
GUUCCGUUGGCGUAAUGGUAACGCGUCUCCCUCCUAAGCAGGAGACUGCGGGUUCGAGUCCCAUACGGAACG | ≤ 0.5
GUUCCGUUGGCGUAAUGGUAACGCGUCUCCCUCCUAAGAAGAAGACUGCGGGUUCGAGUCACGUACGGUACG | ≤ 0.5
GUUCCGUUGGCGUAAUGGUAACGCGUCUCCCUCCUAAGAAGAAGACUGCGGGUUCGAGUCCCGUAAGGAACG | 0.698
GUUCCGUUGGCGUAAUGGUAACGCGUCUCCCUCCUAAGAAGAAGACUGCGGGUUCGAGUCCCGUAGGGAACG | 0.711
GUUCCGUUGGCGUAAUGGUAACGCGUCUCCCUCCUAAGAAGAAGACUGCGGGUUCGAGUCCCGUACGGCACG | 0.818
GUUCCGUUGGCGUAAUGGUAACGCGUCUCCCUCCUAAGAAGAAGACUGCGGGUUCGAGUCCCGUACGGUACG | 1.03
GUUCCGUUGGCGUAAUGGUAACGCGUCUCCCUCCUAAGAAGAAGACUGCGGGUUCGAGUCCCGUACGGGGCG | 0.946
GUUCCGUUGGCGUAAUGGUAACGCGUCUCCCUCCUAAGAAGAAGACUGCGGGUUCGAGUCCGGUACGGAACG | 0.752
GUUCCGUUGGCGUAAUGGUAACGCGUCUCCCUCCUAAGAAGAAGACUGCGGGUUCGUGUCCCGUACCGAACG | 0.555
